High-throughput results from PubChem.
Scp1 inh = Scp-1 (human) phosphatase inhibition; Q9GZU7; AID 493091; Recombinant Scp1, phosphopeptide, malachite green phosphate absorbance; 340,000 compounds, 0.88% hits; inhibition, % at 20 µM;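 active means inhibition above about 50% at 20 µM, limit read from the data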;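 further: plate controls were DMSO wells with enzyme for no effect and wells lacking enzyme for full effect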
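Assay system: SCP-1 catalytic fragment, aa 76-261 | Buffer or medium: Tris acetate buffer pH 5.5 with MgCl2 and Tween-20 | Compound: One concentration, 20 µM, with 1.0% DMSO | Also added: Phospho 17-mer peptide substrate | Signal: Absorbance at 630 nm | Incubation: 45 min enzyme reaction at room temperature | Measure: % inhibition of SCP-1 phosphate liberation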
Rpn11 block = blocks the human proteasome subunit Rpn11; inhibition, % at 20 µM; O00487; 360,000 compounds, 0.59% hits; human 26S proteasome, Ub4-pepOG fluorescence polarization; 20S core pre-blocked with epoxomicin; AID 588493;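 active means inhibition at 20 µM, scaled to each plate's controls, above about 33%, limit read from the data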
Target sequence (O00487 whole entry, looked up): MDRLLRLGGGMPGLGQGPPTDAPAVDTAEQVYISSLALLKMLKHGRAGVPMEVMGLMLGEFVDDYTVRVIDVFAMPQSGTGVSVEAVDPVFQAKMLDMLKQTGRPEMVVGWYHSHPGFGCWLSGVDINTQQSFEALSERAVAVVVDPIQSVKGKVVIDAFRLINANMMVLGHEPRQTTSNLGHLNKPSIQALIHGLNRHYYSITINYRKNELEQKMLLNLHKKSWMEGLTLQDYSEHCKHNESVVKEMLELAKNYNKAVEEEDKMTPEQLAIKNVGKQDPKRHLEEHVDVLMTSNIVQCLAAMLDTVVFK
SUMO1 PPI mod = modulators of human SUMO1-mediated protein-protein interactions; 360,000 compounds, 0.33% hits; SUMO1 binding to a labelled peptide, TR-FRET, 1 h; inhibition, % at 20 µM; P63165; in the data active means inhibition above about 37%
Target sequence (P63165 whole entry, looked up): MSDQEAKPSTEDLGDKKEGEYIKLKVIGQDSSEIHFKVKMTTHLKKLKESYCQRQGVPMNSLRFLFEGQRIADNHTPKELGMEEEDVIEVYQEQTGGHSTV
LMPTP inh = LMPTP (human) inhibition; P24666; recombinant LMPTP-A, OMFP fluorogenic substrate, fluorescence intensity; inhibition, % at 20 µM; 360,000 compounds, 0.22% hits;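 active means compounds that cut the enzyme signal by at least half of the control window in the single-dose screen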;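 further: plate controls were DMSO wells with enzyme plus substrate for no effect and substrate without enzyme for full effect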
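Assay system: LMPTP-A, protein tyrosine phosphatase of low molecular weight / Medium: pH 6.0 Bis-Tris buffer with DTT and Triton X-100 / Schedule: 50 min enzyme reaction at room temperature, protected from light / Measured by: endpoint fluorescence intensity from OMFP dephosphorylation / Read-out basis: % inhibition relative to no-enzyme and uninhibited control wells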
DNMT1 inh = blocks human DNA methyltransferase DNMT1; P26358; DNMT1 molecular beacon, Hinp1I cleavage, fluorescence; inhibition (reported as % activation of signal), % at 10 µM; 360,000 compounds, 0.83% hits; in the data active means inhibition above about 50%
STEP block = inhibitors of human striatal-enriched phosphatase STEP. inhibition, % at 20 µM. 360,000 compounds, 0.25% hits. P54829. recombinant STEP, OMFP fluorogenic substrate, fluorescence. AID 588621;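 active means inhibition at 20 µM, scaled per plate between control wells, above about 37%, limit read from the data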;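 further: 0% = DMSO with enzyme and substrate and 100% = substrate only without enzyme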
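material = STEP tyrosine phosphatase | reagent = fluorogenic phosphatase substrate OMFP at 25 µM final | doses = single compound dose of 20 µM, 1% DMSO final | schedule = 20 min reaction, room temperature, in the dark | measured by = fluorescence, 480/540 nm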
STEP conf = STEP (human) phosphatase inhibition, single concentration confirmation; shares compounds with STEP block; recombinant STEP, OMFP fluorogenic substrate, fluorescence; inhibition, % at 20 µM; 520 compounds, 32% hits; AID 623866; call rule not given here;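 further: 0% = enzyme with substrate plus DMSO and 100% = substrate without enzyme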
Active calls of the source: *. Most compounds without a hit are left out; they make up all but 2.3% or so of the library.

Results for Cc1ccc(-c2cn3cccc(C)c3n2)cc1 ?
Scp1 inh: 6; Rpn11 block: 2; SUMO1 PPI mod: 0; LMPTP inh: 1; DNMT1 inh: 1; STEP block: 1

What do the screens show for `O=C(N/N=C/c1cccnc1)c1ccc(NC(=O)c2ccc(Cl)cc2)cc1`?
Scp1 inh: 3; Rpn11 block: 6; SUMO1 PPI mod: 18; LMPTP inh: 9; DNMT1 inh: 19; STEP block: 53*; STEP conf: 11

Results for COC(=O)c1ccc([N+](=O)[O-])cc1N1C(=O)C2C3CCC(C3)C2C1=O (stereo unspecified) ?
Scp1 inh: -8; Rpn11 block: -4; SUMO1 PPI mod: -18; LMPTP inh: -2; DNMT1 inh: -1; STEP block: 64*; STEP conf: -3

What do the screens show for `COc1ccc(/C=N/NC(=O)c2nnn(-c3nonc3N)c2CN(C)c2ccccc2)cc1`?
Scp1 inh: -6; Rpn11 block: -1; SUMO1 PPI mod: -5; LMPTP inh: 3; DNMT1 inh: -6; STEP block: 73*; STEP conf: -2

What do the screens show for `COC(=O)c1ccc(COC(=O)CCc2nc(-c3ccccc3)c(-c3ccccc3)o2)cc1`?
Scp1 inh: -13; Rpn11 block: 7; SUMO1 PPI mod: 0; LMPTP inh: 4; DNMT1 inh: -10; STEP block: 38*; STEP conf: -5

How did CCC(OC(=O)CN1C(=O)C(=O)c2ccccc21)C(=O)Nc1ccccc1OC (stereo unspecified) do in these assays?
Scp1 inh: -3; Rpn11 block: -3; SUMO1 PPI mod: -17; LMPTP inh: -1; DNMT1 inh: -3; STEP block: 0

What do the screens show for `O=C1NN=C(c2ccc(Cl)cc2)CC1c1c[nH]c2ccccc12` (stereo unspecified)?
Scp1 inh: -3; Rpn11 block: 1; SUMO1 PPI mod: -4; LMPTP inh: 1; DNMT1 inh: -3; STEP block: -1

How did COc1cccc(CC(=O)n2nc(N)c3cc4ccc(OC)cc4nc32)c1 do in these assays?
Scp1 inh: -12; Rpn11 block: 2; SUMO1 PPI mod: 1; LMPTP inh: 2; DNMT1 inh: -8; STEP block: 2

Results for CCOC(=O)N1CCC(N(CCN(C)C)C(=S)Nc2ccc(Oc3ccccc3)cc2)CC1 ?
Scp1 inh: 5; Rpn11 block: -4; SUMO1 PPI mod: 1; LMPTP inh: -2; DNMT1 inh: 0; STEP block: 92*; STEP conf: 61*

How did CCN(CC)S(=O)(=O)c1ccc2oc(C(=O)NCc3ccc(C)cc3)c(C)c2c1 do in these assays?
Scp1 inh: -10; Rpn11 block: 1; SUMO1 PPI mod: 2; LMPTP inh: 2; DNMT1 inh: -5; STEP block: 61*; STEP conf: 27

How did C=CCN1C(=O)/C(=C2/Sc3ccccc3N2CC)SC1=S do in these assays?
Scp1 inh: -8; SUMO1 PPI mod: -2; LMPTP inh: -1; DNMT1 inh: 4; STEP block: -1

Results for CCOc1cc(NC(=O)C2CC2)c(OCC)cc1NC(=O)CCn1nnc2ccccc21 ?
Scp1 inh: 32; Rpn11 block: 1; SUMO1 PPI mod: -1; LMPTP inh: 0; DNMT1 inh: 11; STEP block: 63*; STEP conf: -10

What do the screens show for `CC1(C)CC(=O)C=C(NNC(=O)c2ccc(N)cc2)C1`?
Scp1 inh: 0; Rpn11 block: 13; SUMO1 PPI mod: -1; LMPTP inh: -1; DNMT1 inh: 2; STEP block: 120*; STEP conf: 6

Results for O=C(CN(Cc1ccc(Cl)cc1)S(=O)(=O)c1ccccc1)NCC1CCCO1 (stereo unspecified) ?
Scp1 inh: -9; Rpn11 block: -4; SUMO1 PPI mod: 0; LMPTP inh: 0; DNMT1 inh: -1; STEP block: 1

Results for CCN(CC)C(=O)c1[nH]cnc1C(=O)NC1CCN(C(=O)OC(C)(C)C)CC1 ?
Scp1 inh: -4; Rpn11 block: 4; SUMO1 PPI mod: 4; LMPTP inh: -2; DNMT1 inh: 0; STEP block: 2
